Test system: MS2 coat protein
Assay: apparent Kd, MS2 coat protein; higher = weaker binding; RNA-MaP array; FMN 200 µM where present
Procedure, shortened: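 Designs were transcribed by stalled E. coli RNA polymerase on Illumina sequencing-chip clusters. They were titrated with SNAP-549-labelled MS2 coat protein from 0.7 or 1.5 nM, doubling to 3 µM, without and then with constant ligand. Buffer: 100 mM Tris-HCl pH 7.5, 80 mM KCl, 4 mM MgCl2, BSA, DTT, yeast tRNA, Tween-20. Green signal was normalised to red-channel RNA signal and control-cluster median Fmax. Apparent Kd is the median of filtered per-cluster binding-curve fits.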

[1] = designed as: OFF switch for flavin mononucleotide, no ligand
[2] = ligand present: flavin mononucleotide, designed as: OFF switch for flavin mononucleotide
[3] = designed as: ON switch for flavin mononucleotide, no ligand
[4] = ligand present: flavin mononucleotide, designed as: ON switch for flavin mononucleotide

Sequence	apparent Kd [1] [nM]	apparent Kd [2] [nM]	apparent Kd [3] [nM]	apparent Kd [4] [nM]
UGUCAUAUAUAGAAGGGUAGUAGGGAUUUACAUGAGGAUCACCCAUGUAUUAUAGGAUAUGUGUAUAGUUUUUAUUCAAGUUUA	24.7	18.8		
CCUUAAAAGAUCCAAAAUUACAACAUGAGGAUCACCCAUGUGCAGGAUAUCGUGCCAGUGAUGUACGAGAAGGGCAGACUCUGC	147	170		
AUCAUGUAAGGAUAUCUUACAUGUGACUUCGGUCACUGUCAAGAGAAGGUACAUGAGGAUCACCCAUGUAUGAC	14.7	19		
AAAUUUAACGAAGGAUAUGCUGACAUGAGGAUCACCCAUGUGUGCCUUGUGUUACUGAUUAGGAAGCAGAAGGUCGUAUACAUA	831	414		
UGAUAGGACAGAGGAUAUACGUGCUGGUGAUACUAGCAAAGUAUCGUGACAUGAGGAUCACCCAUGUAGAAGGCUGUCCUAUCU	81.1	27.3		
GUCCUACAUGAGGAUCACCCAUGUCAGGAUAUGUAGCGUCCGGGCGAUAAGGCUCGGAGCAGAAGGGACAGGUG	14.2	16.2		
CCAUCUUGUCGAGGAUAUAUUAACAUGACAUGAGACACAUGAGGAUCACCCAUGUAUGUUGUUGUAUAGAAGGCGACUACAUGA			50.4	51.2
GCAUGCAAGUAGAAGGACAGAUAUUUUGAUACUGUAGGAUAUGCAGAAUCAUAUCCACAUGAUAACAUGAGGAUCACCCAUGUA	11.6	10		
GGGAGACAUGAGGAUCACCCAUGUGAAAACGUGUGAGGAUAUGUAUGGAAACCAUACUGUACAGAAGGCACUUGUC			53.8	41
AAUAAAAUGAUGUUACAUGAGGAUCACCCAUGUAAGUGAUGGAGAAGGUCCCACGACUUGGGCGGGAAGGAUAUUCAGAGCAUA			16.8	10.3
UAAAAGGAAGGAUAUACACUUCAAAACCUCAUGUGACUUUCACAUGAGGAUCACCCAUGUAGAAGGUCCAAGGC	24	33.9		
AAUAACAGAGGAUAUACUAUUUUAUGUAUUUAUUAUUUUAAACAUGAGGAUCACCCAUGUAGAAGGCUGAUUGA	29.9	28.4		
UAAUUGUGAGGAUAUCAGGUGUGCUAGCGUACUGGUACAUCUGAGAAGGCACAUGAGGAUCACCCAUGUUCCUU	13.8	37.6		
UCCCUGUGAGGAUAUCUCGUUCCGGUGAAAUUAGCUAGAUGGGAGAAGGCACAUGAGGAUCACCCAUGUGACGA	22	26.6		
GGUUCGGGAGGAUAUGUUUUUUUUUACAUGAGGAUCACCCAUGUUUUUGUGUUUUUUUUCAUAGAAGGUUUGGGCC	39	39.3		
ACAGGCUUCGAGAAGGACAUGAGGAUCACCCAUGUGCGUGUGAAGCAGCCGUGAGGCUGCAUCAUGUAGGAUAUCGGAGUCUGG	76	504		
GUAGUGUAUGUAGGAUAUGUGAAGCAAAGCUUCACAGAAGGACAUGAGGAUCACCCAUGUAUUGCAGCCUGCAAUCAGGCUGCU	41	144		
AAAAGUUGAGGAUAUGGCUAUUUGGACAUGAGGAUCACCCAUGUGUCUAUGGCCCGGGUGCCAGAAGGUGAUUACU	92.2	94.3		
AUAUGAUUAAGAGGAUAUAUACAACAUGAGGAUCACCCAUGUACCCAUGUAGUAGAAGGUUUGUUUUUAUAUAAUAAUAUAAUU			74.8	52.1
UUAUUAAGUGUGAGGAUAUGCUGGUCCUUGGAUCAGCAGAAGGCACAUGAGGAUCACCCAUGUACAUUAUUUUA	35	247		
GGCACUGUAGGAUAUACAUGAACAAUUGGUAUCCUCAGUCCACAUGAGGAUCACCCAUGUAGAAGGAUAGAAAA	58.6	46.1		
GUAGGAAUCACAGGAUAUGCAUGCGCCGCUUCGAUCUACAUGAGGAUCACCCAUGUGUGGUCCGUGUAGAAGGGUGUUUGCUAC			80.8	34.7
UGUACAUUAUUAAGUAAUUAGGCGAAGGAUAUAUAACAUGAGGAUCACCCAUGUACUAAAUUGAAGUAGAAGGUUGAGCAUUUC			16.2	13.7
GAUCAACAUGAGGAUCACCCAUGUGAGGAUAUGGACUUGCCCACUUAACCAUUAGAGUCUAGAAGGCGCAUCUA	27	29.9		
CACAAGAAAGUCGAAGGUUGAAGUAGAAGGACAACAACAUGACAUGAGGAUCACCCAUGUGCCAUGUAGGAUAUGCUUUAAUCG	9.14	8.28		
ACGGCAAUCACAGGAUAUGGUUACAUGAGGAUCACCCAUGUCAAGGGUCUAAUUAGGUAUAACUACCAGAAGGGUGAAGGCCUA	74.4	105		
GCGAUUUUGUAAGGAUAUACACGAGUUUUAAGUGUAGAAGGUACUUACAUGAGGAUCACCCAUGUAUUAAUGUUUAAUAGUCGC			8.5	6.84
GAGUAGAUCCGAGGAUAUACAAUCCGGAAACGGUACAUGAGGAUCACCCAUGUAGAAGGCGGAUCUACAGGUACUAAAGUACCA	6.24	8.12		

Sequence	apparent Kd [1] [nM]	apparent Kd [2] [nM]	apparent Kd [3] [nM]	apparent Kd [4] [nM]
UCAUAUUUACAAGGAUAUCAAUAUAAUAUAAUACCAACAUGAGGAUCACCCAUGUAUUAGCGUAAUGAGAAGGUGUAUUGUCGG			51.2	41.4
UUCAAGGGUUGAGGAUAUCCCGGUUGUGUCCUCAUCCGCCAAGGUACAUGAGGAUCACCCAUGUGGGAGAAGGCAAUACUAGAG	130	182		
AAAGUUGGUAGGCCCUCGGAACAUGAGGAUCACCCAUGUAAGGAGGAUAUGCCCGGUACCCGCUGGCAGAAGGCCUUAUAAGAA	28.2	239		
AUCAGCUCGUCAGGAUAUACGUCACUGCGUCAGCAUUGUGGUAAGAUCACAUGAGGAUCACCCAUGUAGAAGGGACGAGCUGAU	19.5	190		
GUAGAGUCAGGAUAUACAGAAAGUGGCUGGAAAACAGUGGCACAUGAGGAUCACCCAUGUAGAAGGGACUCUAC	89.4	215		
AUCAUUCGUGUAGGAUAUGCGUCAGAAACUGAUGCAGAAGGACAUGAGGAUCACCCAUGUCUUUCUCGAGCUGUAGCUCGAGGA	21.3	145		
CGAGUGUGAGGAUAUCCAGCCGGUGGGAUUACGUCGACGCUGGAGAAGGCACAUGAGGAUCACCCAUGUGGACA	111	234		
UGUUGUAUUACAGGAUAUCUAUUAUUUUUAUGUAGAGAAGGGUAUUCACAUGAGGAUCACCCAUGUAUAUACGAGGAAGUUGUG			44.1	45.5
AAAGUACAUGAGGAUCACCCAUGUCCCAAUGAAUAAGGAUAUACGAAAAUAAAAUAAAAUGUAGAAGGUAUAAUAG			31.6	27.2
UGUAGUUCAGGAUAUGAUGUUUAAUACAUGAGGAUCACCCAUGUAGAUCCUGAAUUAACAUCAGAAGGGAAUAUUU	20.7	45.2		
AGCUGUGGCCGAGGAUAUCUGAACCUUCAAACCGAAAUAUAAUCGGACAUGAGGAUCACCCAUGUAGAGAAGGCGGUCUCAGCA	12	22.6		
GCCACGUCAGGAUAUCUGAUGUCUAACUUCGGUUAGACAUCAGAGAAGGGACAUGAGGAUCACCCAUGUGGCAA	264	177		
UAGAUUUAUGUAGGAUAUACAUUUUGUACGUAUGUAGAAGGACAUGAGGAUCACCCAUGUAAAUAAAUAUUAAAUAUCAUAAUU	50.5	32.4		
GCGCAGUCAGGAUAUGCCGCUGGCGAUCACCGUGGGCAAAGGCAGAAGGGACAUGAGGAUCACCCAUGUGGCGC	72.1	32.9		
UUUCCGCGAGGAUAUGCGGGUUGUGCUUUUCAUUUCUUACAACAUGAGGAUCACCCAUGUAGAAGGUGCUUCUU	174	156		
GUGACGAUGUAAGGAUAUGCUGAGGAAUACUCAGCAGAAGGUACAUGAGGAUCACCCAUGUAAAUAAUAAUAAAUAAACGUCAC	15.2	24.1		
ACUCAGUCAGGAUAUCGUUAAUUUAAUUGUUUGUUUUAGUUCGAGAAGGGACAUGAGGAUCACCCAUGUACUCA	25.3	51.2		
AUACAUGAGGAUCACCCAUGUAAUUAAUUAACUAGUAAGAUCUAGGAUAUCAGCUCGUUUAGAGCUGAGAAGGAGAUCACAUGU			36.8	15.6
AUCCUACAUGAGGAUCACCCAUGUGAGGCCUCAAUAGGAUAUGCGUGUGCCUUGGCGCAUGCAGAAGGAUUGAAGC			363	52.5
GUGGCUAGUGCAGGAUAUUAGCGCGUGUAGUGUUGAGAAGGGCACAUGAGGAUCACCCAUGUGAUCAAUCACUGUUAAGGUCGC	12.7	25.3		
GGAUGAGAAACUCAUCCUUAACGAACAUGAGGAUCACCCAUGUAGGAUAUGCUACUCAAAGAGUAGCAGAAGGACAUGUGCCUU	29.9	264		
UUAAUUAACAAGAAGGCAUACAUGAGGAUCACCCAUGUUGUACAUGGAUAAUGAGGAUAUUGCUAAUAAUUAUUUUUCUUAAUU	47.6	35.5		
CCUCCCUGAGGAUAUCCACCCUCAUACAUGAGGAUCACCCAUGUUCAACCCUGGGUUCCCGGAGAAGGCAGCCUCC	706	650		
CUGUAUCGGUCAGGAUAUGUGCGUAAACUGUGAACAGAAGGGACCGUACAUGAGGAUCACCCAUGUCCGGGACUCCUUAUGCCU	18.1	22.2		
GCAUGGGCCGUCAGGAUAUAGGCGCCGUGAAGGUAUUAGAAGGGACAUGAGGAUCACCCAUGUAUGAGAAAAGA	36.7	42.7		
GGAAAUCAUGUAGGAUAUGCAUGGCGAAGCUACGCAGAAGGACAUGAGGAUCACCCAUGUUCUAGCUACCGAGUUCGGUGGCAA	21.6	114		
GGCGAACGGGCUUACAUGAGGAUCACCCAUGUAGACUCAUGGUAGGAUAUGCUGUACUUUGUACAGCAGAAGGGCCGGUGAGCU			65.8	38.7
